Screening results from PubChem.
INS-1E GSIS act = GLuc luminescence reporter in INS-1E cells, primary screen for activators of glucose-dependent secretion of insulin; INS-1E GLuc reporter insulin secretion, 2-3 h; activation, % at 16.6 µM; hit rate 0.61% among 370,000; AID 743287, 2014;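 active = lowest replicate activation of at least 40%, so every replicate reaches that level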
S100A4 inh HTS = inhibitors of S100A4-myosin IIA peptide binding, primary screen, biochemical, fluorescence polarization, TAMRA-MyoIIA peptide | Protein S100-A4 (Homo sapiens), P26447 | inhibition, % at 10.7 µM | hit rate 0.14% among 360,000;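 active = mean inhibition of at least 70% across replicates, with every replicate also reaching that level; inconclusive = mean inhibition reaches 70% but some replicates fall short; inactive = mean inhibition below 70%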
Target sequence (P26447 whole entry, looked up): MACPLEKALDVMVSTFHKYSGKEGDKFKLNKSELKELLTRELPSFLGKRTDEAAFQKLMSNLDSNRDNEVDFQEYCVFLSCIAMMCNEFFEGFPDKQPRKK
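Test system: S100A4 monomer protein; Medium: HEPES pH 7.2 with CaCl2, KCl, NaCl, DTT, Triton; Probe or stimulus: TAMRA-labelled myosin IIA heavy-chain peptide probe, 5 nM; Doses: one dose per compound; Times: polarization read 5 min after assay mix addition, stable 5–60 min; Benchmarks: neutral control DMSO, positive control TFP.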
AF4-AF9 inh = inhibitors of AF4 peptide binding to AF9, primary screen, biochemical, AlphaScreen, biotin-AF4 peptide, FLAG-AF9, single point. AID 651704, 2012. Protein AF-9 (Homo sapiens), P42568. hit rate 0.47% among 350,000. inhibition, % at 10 µM;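 active = every replicate reaching a set inhibition limit, whatever the replicate mean, cut at about 25% in these data; inconclusive = mean inhibition reaches that limit but some replicates miss it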
Target sequence (P42568 whole entry, looked up): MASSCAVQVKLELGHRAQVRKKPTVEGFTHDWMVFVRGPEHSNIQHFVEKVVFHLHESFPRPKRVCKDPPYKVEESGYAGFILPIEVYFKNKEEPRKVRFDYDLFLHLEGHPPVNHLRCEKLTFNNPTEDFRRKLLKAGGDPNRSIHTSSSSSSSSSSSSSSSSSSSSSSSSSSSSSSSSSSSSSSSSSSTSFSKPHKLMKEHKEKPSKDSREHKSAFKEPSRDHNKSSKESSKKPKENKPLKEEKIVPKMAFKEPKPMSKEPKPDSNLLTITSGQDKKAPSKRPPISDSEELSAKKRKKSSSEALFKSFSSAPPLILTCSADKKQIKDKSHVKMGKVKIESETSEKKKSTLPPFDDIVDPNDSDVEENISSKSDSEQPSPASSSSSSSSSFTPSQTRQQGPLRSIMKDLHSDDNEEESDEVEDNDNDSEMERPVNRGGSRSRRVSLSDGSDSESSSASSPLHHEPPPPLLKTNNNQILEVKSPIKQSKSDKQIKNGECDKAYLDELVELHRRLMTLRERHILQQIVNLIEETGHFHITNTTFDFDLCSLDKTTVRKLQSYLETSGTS
RAD54 branch = inhibitors of human RAD54 branch migration, primary screen, biochemical, fluorescence, single point | RAD54 Holliday junction branch migration, FAM/BHQ fluorescence | inhibition, % at 10.4 µM | DNA repair and recombination protein RAD54-like (Homo sapiens), Q92698 | hit rate 0.14% among 360,000;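 active = mean normalized replicate activity at least 40 and at least half of replicates scoring 40 or more; inconclusive = only one of the two criteria met; inactive = mean below 40 and under half of replicates reaching 40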;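 note: inhibitors cause a drop in the FAM fluorescence signal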
RAD52 anneal inh = RAD52 DNA annealing inhibitors, primary screen, biochemical, FRET, single point, set 2 | recombinant RAD52 DNA annealing, FRET fluorescence | inhibition, % at 18.7 µM | hit rate 0.46% among 360,000 | AID 651710, 2012;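 active = every replicate showing at least 50% inhibition; inconclusive = mean inhibition at least 50% but not in every replicate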
Rad54 DNA ctr = DNA binding of candidate compounds, dose response, artefact control for RAD54 inhibitor project, biochemical, fluorescence polarization, cherry-pick | shares compounds with RAD54 branch | Acridine orange-DNA displacement, 20 min | AC50, µM (series often up to 35 µM) | hit rate 8% among 460 | AID 651673, 2012;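 active = signal drop giving an AC50 within twice the top valid tested concentration of each sample, actives reach about 35 µM in these data; inactive = activity opposite to expected, plus the rest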;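 note: polarization loss reports compound binding to salmon sperm DNA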
DNA binder FP = DNA-binding compounds via dye displacement, dose response, artefact control for RAD52 inhibitor project, biochemical, fluorescence polarization, cherry-pick | AC50, µM | hit rate 8% among 1,000 | Salmon sperm DNA/acridine orange FP displacement | shares compounds with RAD52 anneal inh;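 active = fitted half-maximal concentration for signal loss at or below twice the highest dose tested, in every separate run, actives reach about 64 µM in these data; inconclusive = runs disagree, or flat partial signal loss, or poor fit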
Numbers stand for hits; i = inactive; ? = inconclusive; nt = no result given. An excerpt weighted towards active compounds, which were near 1.3% of everything screened.

SMILES | INS-1E GSIS act | S100A4 inh HTS | AF4-AF9 inh | RAD54 branch | RAD52 anneal inh | Rad54 DNA ctr | others
Cc1ccc(S(=O)(=O)N(C)C[C@H]2Oc3ccc(NS(C)(=O)=O)cc3CC(=O)N([C@H](C)CO)C[C@@H]2C)cc1 | i | nt | nt | nt | nt | nt
Cn1nc(-c2ccccn2)nc2c(=O)n(C)c(=O)nc1-2 | i | i | i | 61.2 | i | i
Cc1ccccc1OCC(O)CN1CCN(CCN2C(=O)c3cccc4cccc(c34)C2=O)CC1 (centres undefined) | i | i | i | nt | i | nt
N=c1c(C(=O)NCCN2CCOCC2)cc2c(=O)n3ccccc3nc2n1CCc1ccccc1 | i | i | i | 62.8 | 57.1 | i | DNA binder FP=i
CN(C)CCOc1nc(-c2ccccc2)nc2c1oc1ccccc12 | i | nt | nt | 80.6 | nt | i
Cc1cccn2c(=O)c3cc(C(=O)NCC4CCCO4)c(=N)n(C4CCCCC4)c3nc12 (centres undefined) | i | i | i | ? | i | i
CC(C)C#Cc1cnc2c(c1)C(=O)N([C@@H](C)CO)C[C@H](C)[C@@H](CN(C)C(=O)c1cnccn1)O2 | i | i | i | i | i | nt
Nc1nc(N)c2c(ccc3nccc32)[nH]1 | i | i | i | 61.8 | 77.2 | i | DNA binder FP=i
Cc1cccn2c(=O)c3cc(C(=O)NC4CCCC4)c(=N)n(CCCN4CCOCC4)c3nc12 | i | i | i | 76.8 | 68.0 | i | DNA binder FP=i
CCCNC(=O)Nc1ccc2c(c1)C(=O)N(C)[C@H]1CC[C@@H](CC(=O)NCCCN(C)C)O[C@@H]1CO2 | i | i | i | i | i | nt
CCN(CC)CCN1CCN(c2cncc(-c3cccc(N)c3)n2)CC1 | i | i | i | 73.2 | 99.0 | i | DNA binder FP=i
CCOCCCn1c(=N)c(C(=O)NCCN2CCOCC2)cc2c(=O)n3cccc(C)c3nc21 | nt | nt | nt | 68.8 | nt | i
COc1cccc(-c2nc(N3CCN(Cc4ccccc4)CC3)c3ccccc3n2)c1O | i | i | i | 64.4 | i | i
COc1ccc(-c2ccc3c(c2)[C@H]2[C@H](CCN2C(=O)Nc2ccccc2OC)[C@H](CO)N3C)cc1 | i | i | i | i | i | nt
C[C@H](CO)N1C[C@H](C)[C@H](CN(C)S(=O)(=O)c2cn(C)cn2)Oc2ncc(C3=CCCCC3)cc2C1=O | i | i | i | i | i | nt
C[C@@H]1CCCCO[C@@H](CN(C)Cc2ccc3c(c2)OCO3)[C@H](C)CN([C@H](C)CO)C(=O)c2cc(NS(C)(=O)=O)ccc2O1 | i | nt | nt | nt | nt | nt
CC(C)CC#Cc1cnc2c(c1)C(=O)N([C@H](C)CO)C[C@@H](C)[C@@H](CN(C)C(=O)c1ccc3c(c1)OCO3)O2 | i | i | i | i | i | nt
C[C@H]1CN([C@@H](C)CO)C(=O)CCCn2cc(nn2)CO[C@H]1CN(C)Cc1ccccc1 | i | i | i | i | i | nt
C[C@@H]1CN([C@H](C)CO)C(=O)c2cc(N(C)C)ccc2O[C@H]1CN(C)C(=O)Nc1ccc2c(c1)OCO2 | i | i | i | i | i | nt
O=C(C[C@H]1CC[C@H]2[C@@H](COC[C@@H](O)CN2C(=O)c2ccccn2)O1)N1CCN(c2ccccc2)CC1 | i | i | i | i | i | nt
O=C(NCC[C@H]1CC[C@@H](NC(=O)C2CCCC2)[C@@H](CO)O1)c1cnccn1 | i | i | i | i | i | nt
Cc1c(Cl)ccc(S(=O)(=O)NCCCn2ccnc2)c1Cl | i | i | i | ? | i | i
COCC(=O)Nc1ccc2c(c1)OC[C@H](C)N(Cc1ccccc1)C[C@@H](C)[C@H](OC)CN(C)C2=O | i | i | i | i | i | nt
CN(C)CCCN(C(=O)c1ccco1)c1nc(-c2ccc(Cl)cc2)cs1 | i | i | 26.2 | 53.0 | 52.0 | i | DNA binder FP=i
CC1CCCCC1NC(=O)C1Cc2ccccc2CN1S(C)(=O)=O (centres undefined) | nt | nt | nt | ? | nt | i
SMILES | INS-1E GSIS act | S100A4 inh HTS | AF4-AF9 inh | RAD54 branch | RAD52 anneal inh | Rad54 DNA ctr | others
CCCc1nc2c(=O)n(C)c(=O)nc-2n(C)n1 | i | i | i | 74.2 | i | i
CCC(=O)N1CC[C@@H]2[C@@H](CO)Nc3ccc(-c4ccc(C(=O)N(C)C)cc4)cc3[C@@H]21 | i | i | i | i | i | nt
Cc1c(C)n(CCN(C)C)c2ccc(C(=O)OCCN(C)C)cc12 | i | i | i | 103.8 | 102.8 | i | DNA binder FP=i
CC1CCCN(CCCNC(=O)c2cc3c(Cl)nc4ccccc4c3s2)C1 (centres undefined) | i | i | i | 92.0 | 66.8 | i | DNA binder FP=39.4µM
C=CCc1ccccc1OCC(O)CN1CCN(CCN2C(=O)c3cccc4cccc(c34)C2=O)CC1 (centres undefined) | nt | i | ? | 99.5 | i | i
C[C@@H]1CN([C@H](C)CO)C(=O)c2c(c3ccccc3n2C)-c2ccccc2CO[C@H]1CN(C)Cc1ccncc1 | i | i | i | i | i | nt
C[C@H]1CCCCO[C@H](CN(C)C(=O)Nc2ccc3c(c2)OCO3)[C@@H](C)CN([C@@H](C)CO)C(=O)c2cc(NS(=O)(=O)c3cn(C)cn3)ccc2O1 | i | i | i | i | i | nt
COc1ccc(CCNC(=O)c2cc3c(=O)n4cccc(C)c4nc3n(CCCN3CCOCC3)c2=N)cc1 | i | i | i | 58.8 | i | i
CCOc1ccc(N2C(=O)CSC23CCCCC3)cc1 | nt | nt | nt | i | nt | nt
Cc1cccn2c(=O)c3cc(C(=O)NCCN4CCOCC4)c(=N)n(CCN4CCOCC4)c3nc12 | i | i | i | 51.3 | 69.2 | i | DNA binder FP=i
O=C(c1ccc(NC2=NC3CS(=O)(=O)CC3S2)cc1)N1CCN(c2ccc(F)cc2)CC1 (centres undefined) | i | i | i | i | i | nt
C/C(=N\NC(=O)CC1N=C(Cc2ccccc2)NNC1=O)c1ccccc1 (centres undefined) | nt | nt | nt | i | nt | nt
CN1CCN(c2nc(-c3cccc([N+](=O)[O-])c3)nc3ccccc23)CC1 | i | i | i | 74.6 | i | i | DNA binder FP=i
COc1ccc(OC)c(Nc2nc(NCCCN(C)C)nc(N)c2[N+](=O)[O-])c1 | i | i | i | 74.0 | 95.0 | i | DNA binder FP=i
CCOc1ncccc1C(=O)Nc1ccc(S(=O)(=O)NC2=NCCCCC2)cc1 | i | i | i | nt | i | nt
COc1ccc(N2C(=O)CSC23CCCCC3)cc1 | nt | nt | nt | ? | nt | i
O=C(C[C@H]1C=C[C@@H](NS(=O)(=O)c2ccccc2)[C@H](CO)O1)N1CCN(c2ccccc2)CC1 | i | i | i | nt | i | nt
CN1CCN(c2ccccc2NC(=O)c2ccc(N3CCOCC3)c([N+](=O)[O-])c2)CC1 | i | i | i | i | i | nt
